Laboratory results taken from ChEMBL document CHEMBL4396879, “Conjugation of Short Peptides to Dibenzodiazepinone-Type Muscarinic Acetylcholine Receptor Ligands Determines M2R Selectivity” (J Med Chem, 2019).

Key:
[1] = Stability of the compound in human plasma used as 1:2 ratio of plasma to pH 7.4 PBS assessed as intact compound at 100 uM incubated for 24 hr […]; format: ADME, cell-free; conditions: plasma diluted with PBS (1:2), read-out: Stability
[2] = biological target: T1, Muscarinic acetylcholine receptor M2 (Homo sapiens, UniProt P08172); test: Competitive displacement of [3H]-NMS from human muscarinic M2 receptor expressed in CHO-K9 cells using 2 nM [3H]-NMS after 3 hrs by microbeta2 scintillation counting method; format: cell-based
T1 sequence (P08172 whole entry): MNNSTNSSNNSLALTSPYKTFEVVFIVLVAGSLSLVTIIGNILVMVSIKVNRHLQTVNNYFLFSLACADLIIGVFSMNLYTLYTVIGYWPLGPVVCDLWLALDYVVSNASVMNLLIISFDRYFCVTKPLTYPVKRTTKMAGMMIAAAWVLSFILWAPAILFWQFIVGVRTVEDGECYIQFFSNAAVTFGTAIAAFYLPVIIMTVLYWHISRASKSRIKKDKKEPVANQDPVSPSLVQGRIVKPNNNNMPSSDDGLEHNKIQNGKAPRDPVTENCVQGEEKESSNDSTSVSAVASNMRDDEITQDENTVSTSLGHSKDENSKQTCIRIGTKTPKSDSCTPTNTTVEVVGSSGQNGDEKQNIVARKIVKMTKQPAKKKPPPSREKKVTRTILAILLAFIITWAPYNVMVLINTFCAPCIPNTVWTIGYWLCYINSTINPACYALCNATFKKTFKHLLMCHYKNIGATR
In short: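 Intact CHO-hM2R cells incubated at 22 °C with a high [3H]NMS concentration (2 nM). […] Curves were fitted by four-parameter logistic fits. Mean ± SEM from ≥4 experiments in triplicate.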

[3] = Stability of the compound in human plasma:PBS of pH 7.4 (1:2) assessed as intact compound at 100 uM incubated for 1 hr by LC-MS analysis; format: ADME, cell-free; conditions: plasma diluted with PBS (1:2), read-out: Stability
In short: (§1)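 Compound added at 100 μM (from 5 mM stock in acetonitrile/0.04% TFA 3:7) to heparinized human plasma/PBS pH 7.4 (1:2 v/v) with 10 μM 1-methyl-D-tryptophan as internal standard. Incubated shaking at 37 °C in triplicate. Aliquots were EtOH/acetonitrile-precipitated and analysed by RP-HPLC at 220 nm, with recovery correction against four-point calibrations.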

[4] = biological target: T2, Muscarinic acetylcholine receptor M4 (Homo sapiens, UniProt P08173); test: Displacement of [3H]-NMS from human muscarinic M4 receptor expressed in CHO-K9 cells after 3 hrs by microbeta2 scintillation counting method; format: cell-based
T2 sequence (P08173 whole entry): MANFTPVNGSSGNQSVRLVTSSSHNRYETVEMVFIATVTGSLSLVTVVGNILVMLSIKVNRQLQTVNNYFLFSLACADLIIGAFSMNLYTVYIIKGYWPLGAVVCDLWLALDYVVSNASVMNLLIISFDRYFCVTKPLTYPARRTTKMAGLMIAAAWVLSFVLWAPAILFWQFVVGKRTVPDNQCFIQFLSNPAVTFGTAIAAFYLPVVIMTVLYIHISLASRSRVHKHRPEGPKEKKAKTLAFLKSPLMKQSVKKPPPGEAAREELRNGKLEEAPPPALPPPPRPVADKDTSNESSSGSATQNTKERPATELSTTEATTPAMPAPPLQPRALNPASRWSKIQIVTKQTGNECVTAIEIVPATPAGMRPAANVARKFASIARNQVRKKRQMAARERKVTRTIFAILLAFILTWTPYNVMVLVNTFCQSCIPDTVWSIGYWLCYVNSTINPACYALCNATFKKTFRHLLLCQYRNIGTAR
In short: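 [3H]NMS competition binding on intact CHO-hMxR cells in L15 medium with 1% BSA, 3 h at 22 ± 1 °C with gentle shaking. [3H]NMS was 0.2 nM (M1, M2, M3), 0.1 nM (M4) or 0.3 nM (M5). […] Cells were lysed in urea/acetic acid/Triton and counted by liquid scintillation. Ki from Cheng-Prusoff. Triplicates, ≥3 experiments.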

[5] = Stability of the compound in human plasma used as 1:2 ratio of plasma to pH 7.4 PBS assessed as intact compound at 100 uM incubated for 6 hr […]; format: ADME, cell-free; conditions: plasma diluted with PBS (1:2), read-out: Stability
[6] = Stability of the compound in human plasma used as 1:2 ratio of plasma to pH 7.4 PBS assessed as intact compound at 100 uM incubated for 48 hr by LC-MS analysis; format: ADME, cell-free; conditions: plasma diluted with PBS (1:2), read-out: Stability; in short: as §1

remaining at 24 h, 100 µM [1]	IC50 [2]	Ki [2]	remaining at 1 h, 100 µM [3]	Ki [4]	remaining at 6 h, 100 µM [5]	remaining at 48 h, 100 µM [6]	SMILES
> 99%	1.78 nM	0.0794 nM	> 99%	2.09 nM	> 99%	> 99%	CC(=O)N[C@@H](CCCCN)C(=O)N[C@@H](C)C(=O)N[C@@H](CCCNC(=N)N)C(=O)NCCN1CCN(CCCCC2CCN(CC(=O)N3c4ccccc4NC(=O)c4ccccc43)CC2)CC1
> 99%	41.7 nM	2.04 nM	99%	61.7 nM	> 99%	> 99%	CC(=O)N[C@@H](CCCCN)C(=O)N[C@@H](CCCNC(=N)N)C(=O)NCCCCC1CCN(CC(=O)N2c3ccccc3NC(=O)c3ccccc32)CC1
